Series [1] addresses T1, ABCG2 (Homo sapiens, UniProt Q9UNQ0).
T1 sequence (Q9UNQ0 whole entry): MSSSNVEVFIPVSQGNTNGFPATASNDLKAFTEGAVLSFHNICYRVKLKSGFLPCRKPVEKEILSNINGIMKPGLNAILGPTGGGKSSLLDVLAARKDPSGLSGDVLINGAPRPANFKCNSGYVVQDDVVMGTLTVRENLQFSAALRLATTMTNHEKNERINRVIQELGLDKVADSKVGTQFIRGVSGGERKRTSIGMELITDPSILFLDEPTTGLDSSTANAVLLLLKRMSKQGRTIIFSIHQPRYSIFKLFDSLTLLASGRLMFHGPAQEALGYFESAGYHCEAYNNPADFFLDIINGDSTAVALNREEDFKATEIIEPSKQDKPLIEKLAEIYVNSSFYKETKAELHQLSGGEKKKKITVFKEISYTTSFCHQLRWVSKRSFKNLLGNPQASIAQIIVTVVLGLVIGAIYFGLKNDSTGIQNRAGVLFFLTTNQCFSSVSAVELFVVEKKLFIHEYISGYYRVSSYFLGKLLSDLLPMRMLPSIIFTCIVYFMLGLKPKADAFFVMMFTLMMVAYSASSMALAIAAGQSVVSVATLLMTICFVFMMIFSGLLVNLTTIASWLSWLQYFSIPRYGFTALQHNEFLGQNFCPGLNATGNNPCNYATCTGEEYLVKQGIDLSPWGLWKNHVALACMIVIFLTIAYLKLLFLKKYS
As to the kind of experiment: Effect on human ABCG2 transporter preincubated for 2 mins followed by ATP addition assessed as basal ATPase activity at 100 nM and measured after 20 mins by colorimetric assay relative to control. The conditions noted are these: read-out: Activity. In short, it runs like this:
(§1)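 Total membrane vesicles from High-Five insect cells expressing human ABCG2 (hypotonic lysis, differential centrifugation), 10 μg protein/tube, in MES-Tris pH 6.8 buffer with KCl, MgCl2, NaN3, EGTA, ouabain, DTT. Compound in DMSO added ± sodium orthovanadate (0.3 mM), DMSO control. Preincubated 2 min at 37°C, then 5 mM ATP, 20 min. SDS stop, Pi measured colorimetrically. Three independent experiments in duplicate, mean ± SE.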

Series [2] has as its target T1, ABCG2. The experiment in a line: Activation of human ABCG2-mediated ATPase activity preincubated for 2 mins followed by ATP addition at 100 nM and measured after 20 mins by colorimetric assay relative to control. Particulars: read-out: Activity. In short, it runs like this: as §1
In series [3] the target is T1, ABCG2. The experiment in a line: Activation of human ABCG2-mediated ATPase activity preincubated for 2 mins followed by ATP addition at 2.5 M and measured after 20 mins by colorimetric assay relative to control. Also on record: dose or concentration left out as unconfirmed. The conditions noted are these: read-out: Activity. In short, it runs like this: as §1
In series [4] the target is T1, ABCG2. The experiment in a line: Activation of human ABCG2-mediated ATPase activity preincubated for 2 mins followed by ATP addition at 10 M and measured after 20 mins by colorimetric assay relative to control. Also on record: dose or concentration left out as unconfirmed. Particulars: read-out: Activity. An outline of the steps:
as §1

In series [5] the target is T2, Broad substrate specificity ATP-binding cassette transporter ABCG2 (Homo sapiens, UniProt Q9UNQ0).
T2 sequence (Q9UNQ0 whole entry): T1 sequence (Q9UNQ0 whole entry)
As to the kind of experiment: Activation of human ABCG2-mediated ATPase activity preincubated for 2 mins followed by ATP addition and measured after 20 mins by colorimetric assay. In short, it runs like this: as §1

A further series has as its target T3, Adenosine receptor A3 (Homo sapiens, UniProt P0DMS8).
T3 sequence (P0DMS8 whole entry): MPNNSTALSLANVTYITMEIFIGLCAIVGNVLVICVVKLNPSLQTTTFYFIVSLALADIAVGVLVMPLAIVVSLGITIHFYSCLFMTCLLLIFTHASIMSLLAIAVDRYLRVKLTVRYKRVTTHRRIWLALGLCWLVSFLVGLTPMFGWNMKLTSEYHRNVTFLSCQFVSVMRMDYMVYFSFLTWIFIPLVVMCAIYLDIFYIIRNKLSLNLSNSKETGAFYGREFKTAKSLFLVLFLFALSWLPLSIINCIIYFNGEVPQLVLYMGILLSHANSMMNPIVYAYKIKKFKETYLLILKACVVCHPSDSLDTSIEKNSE
The experiment in a line: Binding affinity towards human adenosine A3 receptor.

The results in this text go back to ChEMBL document CHEMBL5154735, “Interaction of A3 adenosine receptor ligands with the human multidrug transporter ABCG2” (Eur J Med Chem, 2022).

What is called EC50 is the concentration that produces a half-maximal response. By Ki is commonly meant a measure of affinity in units of concentration, obtained from inhibition or displacement.

Turning to `CNc1nc(C#Cc2ccc(Cl)s2)nc2c1ncn2[C@@H]1C2CC2(C(=O)OC(C)C)[C@@H](O)[C@H]1O` (single isomer, unassigned), the activity at 20 min, 0.1 µM at ABCG2 [1] is no more than 30%. Still for that read-out and setting: the result for `CCOC(=O)C12CC1[C@@H](n1ccc3c(NC4CC4)nc(C#Cc4ccccc4)nc31)[C@H](O)[C@@H]2O` (single isomer, unassigned) reads no more than 30%. Take `CNc1nc(C#Cc2ccc(Cl)s2)nc2c1ncn2[C@H]1[C@H](O)[C@H](O)[C@@]2(C(=O)OCCCc3ccccc3)C[C@H]12`: the activity at 20 min, 0.1 µM on ABCG2 [2] is 38.8%. `CCCCOC(=O)C12CC1[C@@H](n1cnc3c(NC)nc(C#Cc4ccc(Cl)s4)nc31)[C@H](O)[C@@H]2O` (single isomer, unassigned): the activity at 20 min, 0.1 µM at ABCG2 [1] is no more than 30%. For the compound `CNC(=O)C12CC1[C@@H](n1cnc3c(NC)nc(C#Cc4ccc(Cl)s4)nc31)[C@H](O)[C@@H]2O` (single isomer, unassigned), at ABCG2 [3], the activity at 20 min was 59.2%. As for `CCOC(=O)C12CC1[C@@H](n1ccc3c(NCCCc4ccccc4)nc(C#Cc4ccc(Cl)s4)nc31)[C@H](O)[C@@H]2O` (single isomer, unassigned), the activity at 20 min, 0.1 µM at ABCG2 [2] worked out at 45.5%. Still for that read-out and setting: next, `CCCOC(=O)C12CC1[C@@H](n1cnc3c(NC)nc(C#Cc4ccc(Cl)s4)nc31)[C@H](O)[C@@H]2O` (single isomer, unassigned): 33.9%. For the compound `CNC(=O)[C@H]1O[C@@H](n2cnc3c(NCc4cccc(I)c4)nc(Cl)nc32)[C@H](O)[C@@H]1O` [NAMODENOSON], the results for the activity at 20 min on ABCG2 [3] and on ABCG2 [4] were 101% and 69.9%, respectively. This compound also returned an EC50 in series [5] of 1420 nM.

Regarding `Oc1ccc(CCNC2=NC(C#Cc3ccc(Cl)s3)=NC3=NC=NC32)cc1O` (centres undefined), the activity at 20 min, 0.1 µM on ABCG2 [2] was found to be 95.9%. Besides, the inhibition constant Ki at Adenosine receptor A3 was no less than 99 nM. Taken in the same sequence, the figures for `CCOC(=O)C12CC1[C@@H](n1ccc3c(NCCCc4ccc(OC)c(O)c4)nc(C#Cc4ccccc4)nc31)[C@H](O)[C@@H]2O` (single isomer, unassigned) were 55.9% and no less than 99 nM. `CCOC(=O)C12CC1[C@@H](n1ccc3c(NC)nc(C#Cc4ccc(Cl)s4)nc31)[C@H](O)[C@@H]2O` (single isomer, unassigned): the activity at 20 min, 0.1 µM at ABCG2 [2] was found to be 41%. Consider `CNc1nc(C#Cc2ccc(Cl)s2)nc2c1ncn2[C@@H]1C2CC2(C(=O)OCCC(C)C)[C@@H](O)[C@H]1O` (single isomer, unassigned), for which, at ABCG2 [1], the activity at 20 min, 0.1 µM was no more than 30%. For `CNC(=O)C12CC1[C@@H](n1cnc3c(NCc4cccc(Cl)c4)nc(C#Cc4ccc(Cl)s4)nc31)[C@H](O)[C@@H]2O` (single isomer, unassigned), the activity at 20 min is 97.5% on ABCG2 [3] and 92.9% at ABCG2 [4]. `CNc1nc(C#Cc2ccc(Cl)s2)nc2c1ncn2[C@@H]1C2CC2(C(=O)OCCC2CCCCC2)[C@@H](O)[C@H]1O` (single isomer, unassigned): on ABCG2 [1], the activity at 20 min, 0.1 µM was no more than 30%. Take `CCOC(=O)C12CC1[C@@H](n1ccc3c(NC)nc(I)nc31)[C@H](O)[C@@H]2O` (single isomer, unassigned): the activity at 20 min, 0.1 µM on ABCG2 [1] was no more than 30%. Take `CNc1nc(C#Cc2ccc(Cl)s2)nc2c1ncn2[C@@H]1C2CC2(C(=O)OC)[C@@H](O)[C@H]1O` (single isomer, unassigned): the activity at 20 min on ABCG2 [3] came out at 89.1%; on ABCG2 [4], 79%. For `CCOC(=O)C12CC1[C@@H](n1ccc3c(NC)nc(C#Cc4ccccc4)nc31)[C@H](O)[C@@H]2O` (single isomer, unassigned), the activity at 20 min, 0.1 µM on ABCG2 [1] was no more than 30%. Still for that read-out and setting: next, `CCOC(=O)C12CC1[C@@H](n1cnc3c(NC)cc(C#Cc4ccc(Cl)s4)nc31)[C@H](O)[C@@H]2O` (single isomer, unassigned): no more than 30%. For `Cn1cnc2c(NCCc3ccccc3)nc(C#Cc3ccc(Cl)s3)nc21`, the activity at 20 min, 0.1 µM on ABCG2 [2] was found to be 92.1%. The Ki at Adenosine receptor A3 was no less than 99 nM. Taken in the same sequence, the figures for `Clc1ccc(C#CC2=NC3=NC=NC3C(NCCc3ccccc3)=N2)s1` (centres undefined) were 80.8% and no less than 99 nM. For `CCCNc1nc(C#Cc2ccc(Cl)s2)nc2c1ncn2[C@@H]1C2CC2(C(=O)NC)[C@@H](O)[C@H]1O` (single isomer, unassigned), the activity at 20 min at ABCG2 [3] was found to be 77.9%; at ABCG2 [4], 40%. Turning to `COc1ccc(CCNC2=NC(C#Cc3ccc(Cl)s3)=NC3=NC=CC32)cc1O` (centres undefined), the activity at 20 min, 0.1 µM on ABCG2 [2] was 104%. For the same compound, the Ki at Adenosine receptor A3 is no less than 99 nM. Consider `Clc1cccc(CNC2=NC(C#Cc3ccc(Cl)s3)=NC3=NC=NC32)c1` (centres undefined), for which the activity at 20 min, 0.1 µM on ABCG2 [2] was 40.5%. With `CCOC(=O)C12CC1[C@@H](n1ccc3c(NCC4CC4)nc(C#Cc4ccccc4)nc31)[C@H](O)[C@@H]2O` (single isomer, unassigned), at ABCG2 [1], the activity at 20 min, 0.1 µM was no more than 30%. For the compound `CNC(=O)C1O[C@@H](n2cnc3c(NCc4cccc(I)c4)ncnc32)[C@H](O)[C@@H]1O` (single isomer, unassigned), the activity at 20 min on ABCG2 [3] was 66.2%; on ABCG2 [4], 98.2%. The EC50 in series [5] turned out to be 70 nM. On to `CCOC(=O)C12CC1[C@@H](n1cnc3c(NC)nc(C#Cc4ccc(Cl)s4)cc31)[C@H](O)[C@@H]2O` (single isomer, unassigned), for which, at ABCG2 [1], the activity at 20 min, 0.1 µM was no more than 30%.

Regarding `CNc1nc(C#Cc2ccc(Cl)s2)nc2c1ncn2[C@@H]1C2CC2(C(=O)Oc2ccccc2)[C@@H](O)[C@H]1O` (single isomer, unassigned), the activity at 20 min, 0.1 µM at ABCG2 [2] is 50.3%.

For `O[C@@H]1[C@H](O)C2CC2[C@H]1n1cnc2c(NCc3cccc(Cl)c3)nc(C#Cc3ccc(F)c(F)c3)nc21` (single isomer, unassigned), the activity at 20 min at ABCG2 [3] was determined as 75.2%; at ABCG2 [4] it was 54.1%. The Ki on Adenosine receptor A3 is no less than 99 nM. In the case of `CCOC(=O)C12CC1[C@@H](n1cnc3c(NCCc4ccc(O)c(OC)c4)nc(C#Cc4ccc(Cl)s4)nc31)[C@H](O)[C@@H]2O` (single isomer, unassigned), at ABCG2 [2], the activity at 20 min, 0.1 µM was found to be 59.3%. Consider `CCCNc1nc(C#Cc2ccc(Cl)s2)nc2c1ncn2[C@@H]1O[C@H](C(=O)NC)[C@@H](O)[C@H]1O`, for which the activity at 20 min at ABCG2 [3] came out at 124%; on ABCG2 [4], 122%. With `CCOC(=O)C12C[C@@H]1[C@@H](n1ccc3c(NCCCc4ccccc4)nc(C#Cc4ccccc4)nc31)[C@H](O)[C@@H]2O` (single isomer, unassigned), the activity at 20 min, 0.1 µM at ABCG2 [2] was 37.9%. Consider `CCOC(=O)[C@]12C[C@@H]1[C@@H](n1cnc3c(NC)nc(C#Cc4ccc(F)s4)nc31)[C@H](O)[C@@H]2O`, for which the activity at 20 min, 0.1 µM at ABCG2 [1] is no more than 30%. On the same count and under the same terms, the result for `CNc1nc(C#Cc2ccc(Cl)s2)nc2c1ncn2[C@H]1[C@H](O)[C@H](O)[C@@]2(C(=O)OCCc3ccccc3)C[C@H]12` reads no more than 30%; that for `CNc1nc(C#Cc2ccc(Cl)s2)nc2c1ncn2[C@@H]1O[C@H](C(=O)OC)[C@@H](O)[C@H]1O`, no more than 30%. Regarding `COc1ccc(CCNC2=NC(I)=NC3=NC=CC32)cc1O` (centres undefined), at ABCG2 [2], the activity at 20 min, 0.1 µM stood at 79.6%. At Adenosine receptor A3, this compound showed a Ki of no less than 99 nM. Turning to `CCOC(=O)C12CC1[C@@H](n1cnc3c(NCCc4ccc(OC)c(O)c4)nc(C#Cc4ccc(Cl)s4)nc31)[C@H](O)[C@@H]2O` (single isomer, unassigned), at ABCG2 [2], the activity at 20 min, 0.1 µM is 64.3%. With `CNC(=O)[C@H]1O[C@@H](n2cnc3c(NC)nc(C#Cc4ccc(Cl)s4)nc32)[C@H](O)[C@@H]1O`, the activity at 20 min worked out at 112% at ABCG2 [3] and 122% at ABCG2 [4].
